Experimental findings from PubChem BioAssay AID463111 (Johns Hopkins Ion Channel Center, 2010) are described below.

Hit rate of the full screen: of about 310,000 compounds, about 2,800 (0.9%) were called active. The sample holds actives, similar compounds and a random draw of the others, so the mix is not that of the screen.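 How the source made its calls: active means B-score of the integrated calcium signal more than 4 SD below the library mean, with starting fluorescence not abnormally high; inactive means the rest.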

This assay is described as follows: enhancers of RGS4 function in calcium signaling – cell-based, HEK293 M3R inducible RGS4, calcium flux, primary screen (AID 463111).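 On B-score: negative B-score means reduced calcium response which marks RGS4 activation or potentiation.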 To be noted: HEK293 M3R/inducible RGS4, carbachol calcium flux Fluo4, at 10 µM; stronger effect = lower value. In a few lines: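 test system = HEK293 cells with stable M3R and inducible RGS4 | schedule = recording 10 s baseline at 1 Hz, 100 s post-agonist | technique = Fluo4-AM (2 µM) calcium-flux fluorescence, kinetic read | measure = Agonist-evoked peak-minus-minimum fluorescence over baseline, integrated ratio, B score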
(In general: A change in cytosolic calcium serves as a functional read-out for many receptors and channels.)
Turning to `Cc1cnc(C(=O)N2CCCC(N3CCN(c4ccccc4F)CC3)C2)cn1` (configuration not stated), the B-score result was “inactive”. On to `O=[N+]([O-])c1ccccc1OCCCCN1CCCCC1`, for which the B-score entry is “inactive”. The result for `COc1ccc(-c2cc(C(=O)N(C)Cc3ccccc3)c3ccccc3n2)cc1` reads -8.16 (active); that for `CC(CC(=O)N1CCN(S(=O)(=O)c2ccccc2)CC1)n1cncn1` (configuration not stated), “inactive”. The result for `COc1ccc(CCN(C)C(=O)C2CCCN(Cc3ccc(OC)c(OC)c3)C2)cc1OC` (configuration not stated) reads “inactive”; that for `Cc1ccc(C)c(N2CCN(C(=O)Cn3ncn4cccc4c3=O)CC2)c1`, “inactive”; that for `CC(=O)N1CCN(c2ccccc2NC(=S)NC(=O)c2cc3ccccc3o2)CC1`, -6.98 (active). As for `COc1ccc(C(=O)Nc2nc(-c3ccc(S(=O)(=O)N4CCOCC4)cc3)cs2)cc1`, the B-score was -7.75 (active). For `CCC(C)Sc1nc2c(c(=O)[nH]c(=O)n2C)n1CC(O)COc1cccc2ccccc12` (configuration not stated), the B-score entry was “inactive”. As for `Cc1cccc2sc(N(CCCN(C)C)C(=O)CCS(=O)(=O)c3ccccc3)nc12`, the B-score was -8.92 (active). The result for `CC(CCc1ccccc1)NC(=O)COC(=O)c1ccc(F)cc1` (configuration not stated) reads “inactive”. Then `Cc1ccc(-n2c(-c3ccc(Cl)cc3)n[nH]c2=S)cc1`, with “inactive”. The result for `CC(=O)Nc1cccc(Nc2nc(-c3cccs3)nc3ccccc23)c1` reads “inactive”; that for `Cc1nn(C)cc1N1C(=O)c2cccc3c(N)ccc(c23)C1=O`, -8.92 (active). Take `COCCCn1c(CCC(=O)O)ccc1-c1ccc(F)cc1`: the B-score result was “inactive”. Then `CCOC(=O)c1cccc(NC(=O)c2ccc(F)cc2F)c1`, with “inactive”; and `O=C(CN1C(=O)c2cccnc2Oc2ccc(Cl)cc21)NCCc1ccccc1`, with “inactive”; and `COc1cnc(SCc2ccc(Cl)c(Cl)c2)nc1Cl`, with -7.01 (active).

Regarding `C[C@@H](C(=O)N1CCNCC1)n1cc(CCC(=O)O)nn1`, the B-score entry was “inactive”. Then `O=C(NCc1ccco1)/C(=C/c1cccc([N+](=O)[O-])c1)NC(=O)c1ccco1`, with “inactive”. The result for `Cc1ccccc1C(OCCN(C)C)C1CCCCC1` (configuration not stated) reads -8.62 (active); that for `O=C(Nc1cccc(Cl)c1)c1cc([N+](=O)[O-])ccc1N1CCN(CCO)CC1`, “inactive”; that for `CN(C)S(=O)(=O)c1cccc(-c2nn(-c3ccccc3)cc2/C=C2\SC(=S)N(CC(=O)O)C2=O)c1`, “inactive”. As for `COc1cccc(CNC(=O)CCC2CCCN(Cc3ccc(OC(F)F)cc3)C2)c1` (configuration not stated), the B-score is -12 (active). Take `C=CCn1c(=N)n(CC(O)COc2ccc(OC)cc2)c2ccccc21` (configuration not stated): the B-score result was “inactive”. Then `O=C(NCCc1ccccn1)c1cc(C(=O)C2CCCCC2)c[nH]1`, with “inactive”; and `COc1cccc(/C=N/Nc2ncc(C(F)(F)F)cc2Cl)c1O`, with “inactive”; and `CC(C)CCn1c(CN(C)Cc2ccccc2)nc2c1c(=O)n(C)c(=O)n2C`, with “inactive”. Then `CC(C)C(c1nnnn1CCc1ccccc1)N1CCN(C(=O)c2ccco2)CC1` (configuration not stated), with -10.4 (active). The result for `Cc1ccc(NC(=O)COc2ccc(/C=C3/NC(=O)NC3=O)cc2)cc1` reads “inactive”; that for `COc1ccc(NC(=O)CCS(=O)(=O)c2cc3c(cc2Cl)NC(=O)CO3)cc1OC`, “inactive”. Take `O=C(Nc1nccs1)C1CCN(S(=O)(=O)c2ccc(Cl)c(C(F)(F)F)c2)CC1`: the B-score result is “inactive”.

Consider `Nc1nc(NC(=O)/C=C/c2ccc(F)cc2)nn1-c1ccccc1`, for which the B-score entry is “inactive”.

`CCCCn1c(N)c(N(CC)C(=O)c2ccc(N(C)S(=O)(=O)c3ccc(C)cc3)cc2)c(=O)[nH]c1=O`: the B-score result is “inactive”. Regarding `CC1CCN(C(=O)COC(=O)c2cc(S(=O)(=O)N3CCOCC3)ccc2Cl)CC1`, the B-score result was “inactive”. The result for `CC(=O)N/C(=C\c1ccc(F)cc1)C(=O)NC(Cc1ccccc1)C(=O)O` (configuration not stated) reads “inactive”. Consider `COc1ccc(Nc2nc(-c3cccnc3)nc3ccccc23)cn1`, for which the B-score entry was “inactive”.

Turning to `Cc1ccccc1C(=O)NC(=S)NC1CC1`, the B-score result was “inactive”.

With `CCOc1cc(C(=S)N2CCOCC2)ccc1OS(=O)(=O)c1ccc(Br)cc1`, the B-score result is “inactive”. Then `CCOC(=O)COc1ccc([N+](=O)[O-])cc1`, with “inactive”. Then `CNC(=O)COC(=O)c1cc(-c2ccc(OC)cc2)nc2ccccc12`, with “inactive”; and `Cc1ccc(NC(=O)c2oc3ccccc3c2C)c([N+](=O)[O-])c1`, with “inactive”; and `CC(CC(=O)Nc1ccc(F)cc1F)S(=O)(=O)c1ccc2c(c1)NC(=O)CO2` (configuration not stated), with “inactive”. Turning to `COc1cc(/C=C(\C#N)c2nc3c(s2)CC(C)CC3)ccc1O` (configuration not stated), the B-score result is “inactive”. Then `Cc1nnc(SCC(=O)NNC(=O)c2ccc(Cl)cc2)n1CC1CCCO1` (configuration not stated), with “inactive”; and `CC(C)c1ccc(OCC(O)Cn2cnc3ccccc32)cc1` (configuration not stated), with “inactive”; and `CC(C)(c1ccccc1)c1ccc(OCCN2CCCC2)cc1`, with “inactive”.

`Cc1cc([N+](=O)[O-])ccc1NC1CCCC1`: the B-score result was “inactive”.

Take `CCCCn1c(N)c(N(CC(C)C)C(=O)C2CSC3(C)CCC(=O)N23)c(=O)[nH]c1=O` (configuration not stated): the B-score entry is “inactive”. Then `COc1ccccc1Oc1ccc(S(=O)(=O)Nc2cccnc2)cc1`, with “inactive”.

For the compound `O=[N+]([O-])c1cc([N+](=O)[O-])c(Oc2cc(F)cc(F)c2F)cc1NN1CCCCC1`, the B-score was -7.39 (active). With `C=CCN(N=Nc1cccc([N+](=O)[O-])c1)c1cccc([N+](=O)[O-])c1`, the B-score result was “inactive”. The result for `COC(=O)c1ccccc1Sc1c(/C=N/OCc2ccc(Cl)cc2)c(C(F)(F)F)nn1C` reads -7.48 (active). Then `CCOc1ccc(N(C)Cc2cc(=O)oc3ccc(OC)cc23)cc1`, with “inactive”. The result for `Cc1ccc(C)c(N2CCN(C(=O)CCCCn3c(=O)[nH]c4ccccc4c3=O)CC2)c1` reads “inactive”; that for `CCCCCCC(O)(CCN1CCCCC1)c1ccccc1` (configuration not stated), “inactive”; that for `O=C(CCCOc1ccc(Cl)cc1Cl)NNC(=O)C1CCC1`, “inactive”.

As to `CN1CCN(C(=O)N2c3ccccc3CCc3ccccc32)CC1`, the B-score was -9.54 (active). For the compound `CN(C)CCOC1c2ccccc2-c2ccccc21`, the B-score result was “inactive”.

As to `O=C(NCCCO)c1cc2c([nH]c3ccccc32)c(-c2ccc(F)cc2)n1`, the B-score entry was “inactive”. The result for `CCN1CCN(CCNC(=O)c2ccc(/C=C3/Sc4ccccc4N(Cc4cccc(C)c4)C3=O)cc2)CC1` reads -9.47 (active); that for `CCCCOc1ccc(C(=O)NN2CCN(C)CC2)cc1`, “inactive”; that for `Cc1ccc(OCCOc2cccc(/C=N/NC(N)=O)c2)cc1`, “inactive”. In the case of `Oc1oc(-c2ccccc2Br)nc1/C=N/c1ccccn1`, the B-score entry was “inactive”. On to `CCOC(=O)C1C(c2ccc(OC)c(OC)c2)c2c([nH][nH]c2=O)CC1(C)O` (configuration not stated), for which the B-score entry was “inactive”. For the compound `N#Cc1ccc(/C=C2\CCn3c2nc2cc(C(=O)O)ccc2c3=O)cc1`, the B-score result is “inactive”. The result for `N=c1c2c3c(sc2nc2n1CCCCC2)CCCC3` reads -8.12 (active).
